Laboratory results: ChEMBL document CHEMBL5226368, “1H NMR-Based Biochemometric Analysis of Morus alba Extracts toward a Multipotent Herbal Anti-Infective” (J Nat Prod, 2023)
≈ marks a conversion by molar mass, not a printed value. Calls of active or inactive are those of the source. No cut-off for these calls is given here.

How the values were obtained:
[1] = system: Streptococcus pneumoniae; experiment: Antibacterial activity against Streptococcus pneumoniae DSM20566 assessed as inhibition of bacterial growth incubated for 24 hrs by broth microdilution assay; type: functional
How it was run: (§1)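 S. pneumoniae was tested by broth microdilution in Todd Hewitt broth with yeast extract. Double-concentrated half-log dilutions (duplicates) were combined 1:1 by volume with inoculum at 2×10^5 CFU/mL, then held 24 h at 37 °C under 5% CO2. MIC was the lowest concentration without visible growth, averaged over three assays. Ampicillin and rifampicin served as references.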

[2] = system: Staphylococcus aureus; experiment: Antibacterial activity against Staphylococcus aureus ATCC43000 assessed as inhibition of bacterial growth incubated for 24 hrs by broth microdilution assay; type: functional
How it was run: (§2)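 Broth microdilution on S. aureus in brain-heart-infusion broth. Double-concentrated half-log dilutions (duplicates) mixed with an equal volume of bacterial suspension at 2×10^5 CFU/mL. Incubated 24 h at 37 °C, 5% CO2. MIC read as the lowest concentration with no visible growth. Reported as mean MIC of three assays. Ampicillin and rifampicin served as references.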

[3] = system: Staphylococcus aureus; experiment: Antibacterial activity against Staphylococcus aureus ATCC25923 assessed as inhibition of bacterial growth incubated for 24 hrs by broth microdilution assay; type: functional; how it was run: as §2
[4] = system: Streptococcus pneumoniae; experiment: Antibacterial activity against Streptococcus pneumoniae D39 assessed as inhibition of bacterial growth incubated for 24 hrs by broth microdilution assay; type: functional; how it was run: as §1
[5] = system: Calu-3; experiment: Cytotoxicity against human Calu-3 cells assessed as reduction in cell viability incubated for 72 hrs by WST-8 assay; type: toxicity, cell-based; details: calu-3, 72 h
How it was run: (§3)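 Confluent monolayers in serum-free medium with 0.2 μg/mL trypsin were exposed to six half-log concentrations (maximum 100 μM) for 72 h at 37 °C. WST-8 was added for 2 h and OD read at 450 vs 620 nm (NADH activity). After PBS washes, crystal violet staining was used for viability. At least three assays were run.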

[6] = system: A549; experiment: Cytotoxicity against human A549 cells assessed as reduction in cell viability incubated for 72 hrs by WST-8 assay; type: toxicity, cell-based; details: a549, 72 h; how it was run: as §3
[7] = system: Influenza A virus; experiment: Antiviral activity against Influenza A virus; type: functional, organism-based

| Structure (SMILES) | MIC [1] | MIC [2] | MIC [3] | MIC [4] | Activity [5] | Activity [6] | Activity [7] |
| --- | --- | --- | --- | --- | --- | --- | --- |
| CO[C@H]1/C=C/O[C@@]2(C)Oc3c(C)c(O)c4c(O)c(c(/C=N/N5CCN(C)CC5)c(O)c4c3C2=O)NC(=O)/C(C)=C\C=C\[C@H](C)[C@H](O)[C@@H](C)[C@@H](O)[C@@H](C)[C@H](OC(C)=O)[C@@H]1C [RIFAMPIN] | 0.02 µM (≈ 0.0165 µg/mL) | 15.4 µM (≈ 12.7 µg/mL) | 1 µM (≈ 0.823 µg/mL) | – | – | – | – |
| CC1(C)S[C@@H]2[C@H](NC(=O)[C@H](N)c3ccccc3)C(=O)N2[C@H]1C(=O)O [AMPICILLIN] | – | – | – | 0.02 µM (≈ 0.00699 µg/mL) | – | – | – |
| CC(C)=CC[C@]12Oc3cc(O)c([C@H]4C=C(C)C[C@H](c5ccc(O)cc5O)[C@H]4C(=O)c4ccc(O)cc4O)c(O)c3C(=O)[C@@]1(O)Oc1cc(O)ccc12 [SANGGENON C] | 2.08 µM (≈ 1.47 µg/mL) | 3.16 µM (≈ 2.24 µg/mL) | 3.16 µM (≈ 2.24 µg/mL) | 1.72 µM (≈ 1.22 µg/mL) | Non-Toxic | Non-Toxic | – |
| CC(C)=CCC12Oc3cc(O)c(C4C=C(C)CC(c5ccc(O)cc5O)C4C(=O)c4ccc(O)cc4O)c(O)c3C(=O)C1(O)Oc1cc(O)ccc12 (stereo not drawn) | 3.16 µM (≈ 2.24 µg/mL) | 10 µM (≈ 7.09 µg/mL) | 10 µM (≈ 7.09 µg/mL) | 3.16 µM (≈ 2.24 µg/mL) | Non-Toxic | Non-Toxic | inactive |
| CC(C)=CCCC1=C[C@H](c2c(O)cc3c(c2O)C(=O)C[C@@H](c2ccc(O)cc2O)O3)[C@@H](C(=O)c2ccc(O)cc2O)[C@H](c2ccc(O)cc2O)C1 | 3.16 µM (≈ 2.2 µg/mL) | 10 µM (≈ 6.95 µg/mL) | 10 µM (≈ 6.95 µg/mL) | 3.16 µM (≈ 2.2 µg/mL) | Non-Toxic | Non-Toxic | – |
